Laboratory results taken from ChEMBL document CHEMBL1250460, “Rational conversion of noncontinuous active region in proteins into a small orally bioavailable macrocyclic drug-like molecule: the HIV-1 CD4:gp120 paradigm” (Bioorg Med Chem, 2010).
Calls of active or inactive are those of the source. The rule behind the calls is not given here.

What was measured:
[1] = system: HeLa; test: Inhibition of HIV1 gp120 binding to CD4 assessed as inhibition of CD4 expressing human HeLa cells by MAGI assay; format: cell-based; details: Human immunodeficiency virus 1
Method in brief: (§1)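 MAGI assay: HeLa-CD4+ beta-gal cells seeded at 15 × 10³ per well, infected with HIV-1 HXB2 with or without inhibitor in the presence of DEAE-dextran. Two days after infection, cells fixed in 1% formaldehyde/0.2% glutaraldehyde in PBS. Stained with ferro/ferricyanide (4 mM each), 2 mM MgCl₂ and 0.4 mg/mL X-Gal. Blue cells counted by light microscopy.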

[2] = Tmax in Wistar rat at 1 mg/kg, iv; format: ADME, organism-based; parameters: dose 1 mg/kg, route intravenous; details: in vivo
Method in brief: (§2)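 Conscious male Wistar rats (275 ± 20 g, n = 5 per route) with jugular vein cannula implanted 24 h before dosing. Given 1 mg/kg IV bolus or 10 mg/kg by oral gavage, dissolved in water. Heparinized blood sampled at several times up to 24 h. Plasma separated by centrifugation (4000 g, 5 min, 4 °C), stored at −70 °C. Parameters from noncompartmental analysis.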

[3] = Tmax in Wistar rat at 10 mg/kg, po; format: ADME, organism-based; parameters: dose 10 mg/kg, route oral; details: in vivo; method in brief: as §2
[4] = system: Rattus norvegicus; test: AUC in Wistar rat at 10 mg/kg, po; format: ADME, organism-based, Plasma; parameters: dose 10 mg/kg, route oral; details: in vivo; method in brief: as §2
[5] = system: Human immunodeficiency virus 1; test: Antiviral activity against HIV1 assessed as reduction in infection; format: functional; method in brief: as §1
[6] = system: Rattus norvegicus; test: Volume of distribution at steady state in Wistar rat at 10 mg/kg, po; format: ADME, organism-based; parameters: dose 10 mg/kg, route oral; details: in vivo; method in brief: as §2
[7] = Cmax in Wistar rat at 1 mg/kg, iv; format: ADME, organism-based; parameters: dose 1 mg/kg, route intravenous; details: in vivo; method in brief: as §2
[8] = Oral bioavailability in Wistar rat at 10 mg/kg; format: ADME, organism-based; details: in vivo; method in brief: as §2
[9] = Half life in Wistar rat at 10 mg/kg, po; format: ADME, organism-based; parameters: dose 10 mg/kg, route oral; details: in vivo; method in brief: as §2
[10] = Cmax in Wistar rat at 10 mg/kg, po; format: ADME, organism-based; parameters: dose 10 mg/kg, route oral; details: in vivo; method in brief: as §2

Tmax [2] [min] | Tmax [3] [min] | AUC [4] [ng·min/mL] | Vdss [6] [L/kg] | Cmax [7] [ng/mL] | bioavailability [8] [%] | half-life [9] [min] | Cmax [10] [ng/mL] | SMILES | inhibition [1] | inhibition (INH) [5] [%]
 |  |  |  |  |  |  |  | N=C(N)NCCCC1NC(=O)CCCCCC(=O)NC(Cc2ccc(O)cc2)CN(CC(N)=O)C1=O (stereo unspecified) | inactive | 
5 | 18 | 21770 | 0.6 | 102 | 10 | 73 | 866 | N=C(N)NCCCC1NC(=O)CCCCCC(=O)NC(Cc2ccccc2)CN(CC(N)=O)C1=O (stereo unspecified) | Active | 80
